Columns and labels:
[1] = Drug uptake in parent HEK293T cells assessed as increase in mean fluorescence intensity at 10 uM incubated for 1 hr by flow cytometry analysis; assay type: ADME, cell-based; settings: human, hek-293t
Procedure, shortened: (§1)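 Flow cytometry of cells exposed to 10 μM compound for 1 h, read as mean fluorescence intensity. Cell lines were OATP1B3-overexpressing HEK-293T (lentiviral transduction, MOI 10), parental HEK-293T, Hep3B, HepG2 and Huh-7.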

[2] = Drug uptake in HEK293T cells expressing OATP1B3 assessed as increase in mean fluorescence intensity at 10 uM incubated for 1 hr by flow cytometry analysis; assay type: ADME, cell-based; settings: human, hek-293t; procedure, shortened: as §1
[3] = Drug uptake in human Hep3B cells assessed as increase in mean fluorescence intensity at 10 uM incubated for 1 hr by flow cytometry analysis; assay type: ADME, cell-based; settings: hep 3b2, 1 h; procedure, shortened: as §1
[4] = Drug uptake in human HepG2 cells assessed as increase in mean fluorescence intensity at 10 uM incubated for 1 hr by flow cytometry analysis; assay type: ADME, cell-based; settings: hepg2, 1 h; procedure, shortened: as §1
[5] = Drug uptake in human Huh-7 cells assessed as increase in mean fluorescence intensity at 10 uM incubated for 1 hr by flow cytometry analysis; assay type: ADME, cell-based; settings: huh-7, 1 h; procedure, shortened: as §1
[6] = Drug uptake in tumor of athymic nude mouse xenografted with human Hep3B cells assessed as increase in tumor signal at 2 mg/kg, iv measured after 48 hrs post injection by IVIS Lumina imaging system; assay type: ADME, organism-based, Neoplasm, Hep 3B2; settings: in vivo
Procedure, shortened: (§2)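 Female athymic nude mice bearing Hep3B or Huh-7 tumors received 2 mg/kg intravenously. They were imaged by IVIS at 4, 24 and 48 h. Tumors and livers were excised at 48 h for ex vivo fluorescence, with background taken from the neck signal.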

[7] = Drug uptake in human HepG2 cells assessed as increase in fluorescence signal at 25 uM incubated for 1 hr by flow cytometry based analysis; assay type: ADME, cell-based; settings: hepg2, 1 h
[8] = Drug uptake in human HB17 cells assessed as increase in fluorescence signal at 25 uM incubated for 1 hr by flow cytometry based analysis; assay type: ADME, cell-based; settings: hb17, 1 h
[9] = Drug uptake in human SH-SY5Y cells assessed as increase in fluorescence signal at 25 uM incubated for 1 hr by flow cytometry based analysis; assay type: ADME, cell-based
[10] = Drug uptake in human HepG2 cells assessed as increase in fluorescence signal at 10 to 25 uM incubated for 1 hr by confocal fluorescence microscopy based analysis; assay type: ADME, cell-based; settings: hepg2, 1 h, dose 10-25 µM
[11] = Drug uptake in human HB17 cells assessed as increase in fluorescence signal at 10 to 25 uM incubated for 1 hr by confocal fluorescence microscopy based analysis; assay type: ADME, cell-based; settings: hb17, 1 h, dose 10-25 µM
[12] = Drug uptake in human SH-SY5Y cells assessed as increase in fluorescence signal at 10 to 25 uM incubated for 1 hr by confocal fluorescence microscopy based analysis; assay type: ADME, cell-based; settings: dose 10-25 µM
[13] = Drug uptake in tumor of athymic nude mouse xenografted with human Hep3B cells assessed as tumor to background ratio at 2 mg/kg, iv measured after 4 to 48 hrs by IVIS Lumina imaging system; assay type: ADME, organism-based, Neoplasm, Hep 3B2; settings: in vivo, time 4-48 hrs
[14] = Drug uptake tumor of in athymic nude mouse xenografted with human Huh-7 cells assessed as tumor to background ratio at 2 mg/kg, iv measured after 4 to 48 hrs by IVIS Lumina imaging system; assay type: ADME, organism-based, Neoplasm; settings: in vivo, time 4-48 hrs
[15] = Drug uptake in tumor of athymic nude mouse xenografted with human Huh-7 cells assessed as increase in tumor signal at 2 mg/kg, iv measured after 48 hrs post injection by IVIS Lumina imaging system; assay type: ADME, organism-based, Neoplasm; settings: in vivo; procedure, shortened: as §2
[16] = Drug uptake in liver of athymic nude mouse xenografted with human Hep3B cells assessed as increase in liver signal at 2 mg/kg, iv measured after 48 hrs post injection by IVIS Lumina imaging system; assay type: ADME, organism-based, Hep 3B2; settings: in vivo; procedure, shortened: as §2
[17] = Drug uptake in athymic nude mouse liver xenografted with human Huh-7 cells assessed as increase in liver signal at 2 mg/kg, iv measured after 48 hrs post injection by IVIS Lumina imaging system; assay type: ADME, organism-based; settings: in vivo; procedure, shortened: as §2
[18] = Ratio of drug concentration in athymic nude mouse tumor to liver xenografted with human Huh-7 cells assessed as tumor to liver ratio at 2 mg/kg measured after 48 hrs post injection by IVIS Lumina imaging system; assay type: ADME, organism-based; settings: in vivo
Procedure, shortened: (§3)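 Tumor-to-liver ratio was calculated from ex vivo fluorescence of excised tumors and livers at 48 h after 2 mg/kg intravenous dosing in xenograft-bearing female athymic nude mice.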

[19] = Ratio of drug concentration in athymic nude mouse tumor to liver xenografted with human Hep3B cells assessed as tumor to liver ratio at 2 mg/kg measured after 48 hrs post injection by IVIS Lumina imaging system; assay type: ADME, organism-based; settings: in vivo; procedure, shortened: as §3
[20] = Drug uptake in tumor of mouse xenografted with HB66 PDX model assessed as increase in fluorescence signal at 10 mg/kg, iv measured after 72 hrs post injection by IVIS Lumina imaging system; assay type: ADME, organism-based, Neoplasm; settings: in vivo
Procedure, shortened: (§4)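 Mice with orthotopic HB52 or HB66 hepatoblastoma PDX tumors, and non-tumor-bearing mice, received 10 mg/kg intravenously. Tumor growth was followed by MRI. Mice were imaged by IVIS at 24, 48 and 72 h, then tumors, livers and lungs were analysed ex vivo at 72 h, n = 1.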

[21] = Drug uptake in tumor of mouse xenografted with HB52 PDX model assessed as increase in fluorescence signal at 10 mg/kg, iv measured after 72 hrs post injection by IVIS Lumina imaging system; assay type: ADME, organism-based, Neoplasm; settings: in vivo; procedure, shortened: as §4
[22] = Drug uptake in liver of mouse xenografted with HB66 PDX model assessed as increase in fluorescence signal at 10 mg/kg, iv measured after 72 hrs post injection by IVIS Lumina imaging system; assay type: ADME, organism-based; settings: in vivo; procedure, shortened: as §4
[23] = Drug uptake in liver of mouse xenografted with HB52 PDX model assessed as increase in fluorescence signal at 10 mg/kg, iv measured after 72 hrs post injection by IVIS Lumina imaging system; assay type: ADME, organism-based; settings: in vivo; procedure, shortened: as §4
[24] = Drug uptake in lung of non-tumor bearing mouse assessed as increase in fluorescence signal at 10 mg/kg, iv measured after 72 hrs post injection by IVIS Lumina imaging system; assay type: ADME, organism-based; settings: in vivo; procedure, shortened: as §4
[25] = Drug uptake in parent HEK293T cells by DAPI staining based confocal fluorescence microscopy analysis; assay type: ADME, cell-based; settings: human, hek-293t
[26] = Drug uptake in HEK293T cells expressing OATP1B3 by DAPI staining based confocal fluorescence microscopy analysis; assay type: ADME, cell-based; settings: human, hek-293t
[27] = Drug uptake in human Hep3B cells expressing OATP1B3 by DAPI staining based confocal fluorescence microscopy analysis; assay type: ADME, cell-based; settings: hep 3b2
[28] = Drug uptake in human HepG2 cells expressing OATP1B3 by DAPI staining based confocal fluorescence microscopy analysis; assay type: ADME, cell-based
[29] = Drug uptake in parent HEK293T cells at 10 uM incubated for 1 hr by DAPI staining based flow cytometry analysis; assay type: ADME, cell-based; settings: human, hek-293t
[30] = Drug uptake in HEK293T cells expressing OATP1B3 at 10 uM incubated for 1 hr by DAPI staining based flow cytometry analysis; assay type: ADME, cell-based; settings: human, hek-293t
[31] = Drug uptake in human Hep3B at 10 uM incubated for 1 hr by DAPI staining based flow cytometry analysis; assay type: ADME, cell-based; settings: hep 3b2, 1 h
[32] = Drug uptake in human HepG2 at 10 uM incubated for 1 hr by DAPI staining based flow cytometry analysis; assay type: ADME, cell-based; settings: hepg2, 1 h

| SMILES | Drug uptake [1] | Drug uptake [2] | Drug uptake [3] | Drug uptake [4] | Drug uptake [5] | Drug uptake [7] | Drug uptake [8] | Drug uptake [9] | Drug uptake [10] | Drug uptake [11] | Drug uptake [12] | Ratio [13] | Ratio [14] | Ratio [18] | Ratio [19] | further results |
| --- | --- | --- | --- | --- | --- | --- | --- | --- | --- | --- | --- | --- | --- | --- | --- | --- |
| CC1(C)C(/C=C/C=C/C=C/C=C2/N(CCCCS(=O)(=O)[O-])c3cc(I)ccc3C2(C)C)=[N+](CCCCS(=O)(=O)[O-])c2cc(I)ccc21.[Na+] | Active | Active | Active | Active | Active |  |  |  |  |  |  |  |  |  |  |  |
| CC1(C)C(/C=C/C=C/C=C/C=C2/N(CCCCS(=O)(=O)[O-])c3cccc(I)c3C2(C)C)=[N+](CCCCS(=O)(=O)[O-])c2ccc3ccccc3c21.[Na+] | Active | Active | Active | Active | Active |  |  |  |  |  |  |  |  |  |  |  |
| CC1(C)C(/C=C/C=C/C=C/C=C2/N(CCCCS(=O)(=O)[O-])c3ccc(I)cc3C2(C)C)=[N+](CCCCS(=O)(=O)[O-])c2ccc(I)cc21.[Na+] | Active | Active | Active | Active | Active |  |  |  |  |  |  |  |  |  |  |  |
| CC1(C)C(/C=C/C=C/C=C/C=C2/N(CCCCS(=O)(=O)[O-])c3cccc(I)c3C2(C)C)=[N+](CCCCS(=O)(=O)[O-])c2cccc(I)c21.[Na+] | Active | Active | Active | Active | Active | Active | Active | Not Active | Active | Active | Not Active | 5 | 2 | 2 | 3 | Drug uptake [6]: Active; Drug uptake [15]: Active; Drug uptake [16]: Active; Drug uptake [17]: Active; Drug uptake [20]: Active; Drug uptake [21]: Active; Drug uptake [22]: Not Active; Drug uptake [23]: Not Active; Drug uptake [24]: Not Active |
| CC1(C)C(/C=C/C=C/C=C/C=C2/N(CCCCS(=O)(=O)[O-])c3ccc4ccccc4c3C2(C)C)=[N+](CCCCS(=O)(=O)[O-])c2ccc3ccccc3c21.[Na+] [INDOCYANINE GREEN] |  |  |  |  |  | Active | Active | Not Active | Active | Active | Not Active | 2 | 2 | 2 | 3 | Drug uptake [25]: Active; Drug uptake [26]: Active; Drug uptake [27]: Active; Drug uptake [28]: Active; Drug uptake [29]: Active; Drug uptake [30]: Active; Drug uptake [31]: Active; Drug uptake [32]: Active |

Reference: ChEMBL document CHEMBL5370595, “Development of Iodinated Indocyanine Green Analogs as a Strategy for Targeted Therapy of Liver Cancer” (ACS Med Chem Lett, 2023)
